Results collected from several papers.
Lines come from different studies, so protocols differ.
Target: Serine/threonine-protein kinase LATS1 (LATS1, Homo sapiens, UniProt O95835)
Sequence (O95835 1-1130, as in one of the studies): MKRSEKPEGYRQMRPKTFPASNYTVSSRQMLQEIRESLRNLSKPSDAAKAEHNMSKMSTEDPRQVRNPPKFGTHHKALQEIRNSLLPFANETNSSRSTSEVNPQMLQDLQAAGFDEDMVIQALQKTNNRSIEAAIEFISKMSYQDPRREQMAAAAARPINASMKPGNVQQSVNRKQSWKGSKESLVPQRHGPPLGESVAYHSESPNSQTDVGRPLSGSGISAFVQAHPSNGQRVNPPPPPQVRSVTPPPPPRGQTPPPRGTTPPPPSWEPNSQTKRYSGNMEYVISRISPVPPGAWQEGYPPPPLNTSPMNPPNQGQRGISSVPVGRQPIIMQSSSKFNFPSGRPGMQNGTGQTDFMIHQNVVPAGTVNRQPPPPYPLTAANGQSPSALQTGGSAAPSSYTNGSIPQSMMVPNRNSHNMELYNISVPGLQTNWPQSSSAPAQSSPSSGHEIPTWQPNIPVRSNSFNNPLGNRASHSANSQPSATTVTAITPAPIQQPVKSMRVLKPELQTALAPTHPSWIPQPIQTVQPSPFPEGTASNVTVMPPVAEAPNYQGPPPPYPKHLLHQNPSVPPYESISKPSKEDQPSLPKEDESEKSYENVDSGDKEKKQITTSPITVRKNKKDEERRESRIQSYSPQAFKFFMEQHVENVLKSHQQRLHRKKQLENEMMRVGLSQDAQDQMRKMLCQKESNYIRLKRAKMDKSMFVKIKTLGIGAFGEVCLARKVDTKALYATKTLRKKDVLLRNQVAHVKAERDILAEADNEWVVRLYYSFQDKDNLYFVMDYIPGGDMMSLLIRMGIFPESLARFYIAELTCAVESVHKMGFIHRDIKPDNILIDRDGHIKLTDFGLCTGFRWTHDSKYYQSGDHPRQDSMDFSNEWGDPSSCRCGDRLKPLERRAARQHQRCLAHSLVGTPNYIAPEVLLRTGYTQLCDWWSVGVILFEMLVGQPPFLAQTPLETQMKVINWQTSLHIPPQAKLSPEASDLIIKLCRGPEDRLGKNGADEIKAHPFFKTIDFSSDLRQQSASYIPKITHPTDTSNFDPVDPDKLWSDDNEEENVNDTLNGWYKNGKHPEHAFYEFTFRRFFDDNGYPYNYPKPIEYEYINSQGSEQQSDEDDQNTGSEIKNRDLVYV

Structure (SMILES)	test	conditions	remaining binding
Nc1ncc2c(n1)-c1c([nH]c3ccc(C#CC4CC4)cc13)CCCC2	binding, competition with immobilised ligand	1 µM	92%
Cc1cnc(Nc2ccc(C(=O)N3CCC(N4CCCC4)CC3)cc2)nc1-c1cc2ccccc2s1	binding, competition with immobilised ligand	1 µM	89%
CN(C)c1ncnc(-c2ccc3nc(Nc4cc(CN5CCN(C(=O)CC(F)(F)F)CC5)ccn4)[nH]c3c2)c1Cl	cell-free assay, competition with immobilised ligand	1 µM	95%
O=C(NCCCN1CCOCC1)c1ccc(Nc2ncc(Cl)c(-c3ccc(Cl)s3)n2)cc1	binding, competition with immobilised ligand	1 µM	42%
O=C(NCC1CCOCC1)c1n[nH]cc1NC(=O)c1c(F)cccc1F	binding, competition with immobilised ligand	1 µM	100%
FC(F)(F)Oc1cccc(-c2cnc3ccc(-c4ccncc4)nn23)c1	cell-free assay, competition with immobilised ligand	5 µM	100%
CN(c1nccc(-c2cnn3ncccc23)n1)C1CC1	binding	1 µM	82%
COc1cnc(Nc2cccc(S(N)(=O)=O)c2)nc1N1CCN(c2ccccc2)CC1	binding, competition with immobilised ligand	1 µM	100%
N#Cc1ccc(Nc2ccc3[nH]c(=O)[nH]c3c2)c(Cl)c1	cell-free assay, competition with immobilised ligand	1 µM	76%
O=C(c1ccc(Nc2nccc(-c3cc4ccccc4s3)n2)cc1)N1CCC(N2CCCC2)CC1	binding, competition with immobilised ligand	1 µM	93%
C[C@H]1CCN(c2nccc(-c3cnn4ncccc34)n2)C1	binding	1 µM	100%
CCOCCn1cc(C(=O)Nc2ccc(-n3nc(-c4cccnc4)cc3C(F)(F)F)cn2)ccc1=O	cell-free assay, competition with immobilised ligand	1 µM	69%
N[C@@H]1CCN(c2nccc(-c3cnn4ncccc34)n2)C1	binding	1 µM	100%
NS(=O)(=O)c1cc(NC(=O)Cc2ccccc2)ccc1Oc1cccc(Cl)c1	cell-free assay, competition with immobilised ligand	1 µM	79%
CN(C)c1nccc(-c2cnc3ncccn23)n1	binding	1 µM	100%
Cc1nc(Cc2cccc(C(F)(F)F)c2)sc1-c1ccc(C(N)=O)nc1	cell-free assay, competition with immobilised ligand	1 µM	100%
CN(CCCC(F)(F)F)c1nccc(-c2cnn3ncccc23)n1	binding	1 µM	78%
C[C@@H](c1ccc(-n2cnc3c(N)ncnc32)cc1)N1CCc2nn(C)c(Cc3ccccc3)c2C1=O	binding, competition with immobilised ligand	0.1 µM	100%
CCCCN(CCCC)C(=O)CN1C[C@@H](c2cc(OC)c3c(c2)OCO3)[C@H](C(=O)O)[C@H]1CC(C)(C)CCC	cell-free assay, competition with immobilised ligand	1 µM	75.2%
CN(C)c1nccc(-c2cnn3ncccc23)n1	binding	1 µM	100%
